# Measurements collected from several papers.
# Compare with care: the assays were run in different laboratories.
# Target: Tyrosine-protein kinase ABL2 (ABL2, Homo sapiens, UniProt P42684)
SMILES,assay,conditions,endpoint,result
COc1ccc2[nH]c3c4[nH]c5ccc(OC)cc5c4c4c(c3c2c1)C(=O)NC4=O,"binding, competition with immobilised ligand",1 µM,remaining binding,82%
CC#CC(=O)N1CCC[C@H]1c1nc(-c2ccc(C(=O)Nc3ccccn3)cc2)c2c(N)nccn12,"enzyme activity, inhibitor",1 µM,inhibition,10%
Cc1ccc(NC(=O)c2ccnc(C(F)(F)F)c2)cc1-c1cc(OCCO)nc(N2CCOCC2)c1,"binding, competition with immobilised ligand",1 µM,remaining binding,99%
CO[C@@H]1[C@H](N(C)C(=O)c2ccccc2)C[C@H]2O[C@]1(C)n1c3ccccc3c3c4c(c5c6ccccc6n2c5c31)C(=O)NC4,"enzyme activity, inhibitor",1 µM,inhibition,17%
COc1ccc2oc(-c3ccc4nc(N)oc4c3)c/c(=N\c3ccccc3NC(=O)CCN)c2c1,binding,1 µM,remaining binding,101%
C#Cc1cc(-c2cc(Nc3nc(N[C@@H](C)c4ccc(F)cn4)ncc3Cl)n[nH]2)ccc1C=O,"enzyme activity, inhibitor",0.2 µM,inhibition,26.4%
CCCCC(=O)Nc1ccc(-c2ccc3ncn(CCC)c(=O)c3c2)cn1,"binding, competition with immobilised ligand",0.5 µM,remaining binding,100%
C1=C/COCc2cc(ccc2OCCN2CCCC2)Nc2nccc(n2)-c2cccc(c2)COC/1,binding,0.1 µM,remaining binding,74%
